# Results published in PubChem BioAssay.
# Calls of active or inactive are those of the source.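 Rule for the calls, unless noted: active = viability loss from added drug above about 55%, and viability with drug at most 40%, in both replicates (limit read from the data, passing the limit was not always enough); inconclusive = both conditions met in only one replicate; inactive = neither replicate meets both conditions.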
# Assays:
# [1] = reducers of endogenous Her2 protein level, primary screen, SKBR3 breast tumor cells, AlphaScreen, ATP viability (AID 461;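 active = Her2 level under about 52% in both replicate screens, with viability over 70% of control, limit read from the data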;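 for Her2 level: lower value means less Her2 protein in the cells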;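 for viability: percent of carrier control wells set as 100% viability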); conditions: 18-24 h, measured here: SKBR3 viability, ATP luminescence, at 10 µM
# [2] = target: Receptor tyrosine-protein kinase erbB-2 (Homo sapiens) (UniProt P04626); assay: as above; conditions: 18-24 h, at 10 µM, stronger effect = lower value
# Chain of Receptor tyrosine-protein kinase erbB-2 (Homo sapiens) (P04626 whole entry, looked up): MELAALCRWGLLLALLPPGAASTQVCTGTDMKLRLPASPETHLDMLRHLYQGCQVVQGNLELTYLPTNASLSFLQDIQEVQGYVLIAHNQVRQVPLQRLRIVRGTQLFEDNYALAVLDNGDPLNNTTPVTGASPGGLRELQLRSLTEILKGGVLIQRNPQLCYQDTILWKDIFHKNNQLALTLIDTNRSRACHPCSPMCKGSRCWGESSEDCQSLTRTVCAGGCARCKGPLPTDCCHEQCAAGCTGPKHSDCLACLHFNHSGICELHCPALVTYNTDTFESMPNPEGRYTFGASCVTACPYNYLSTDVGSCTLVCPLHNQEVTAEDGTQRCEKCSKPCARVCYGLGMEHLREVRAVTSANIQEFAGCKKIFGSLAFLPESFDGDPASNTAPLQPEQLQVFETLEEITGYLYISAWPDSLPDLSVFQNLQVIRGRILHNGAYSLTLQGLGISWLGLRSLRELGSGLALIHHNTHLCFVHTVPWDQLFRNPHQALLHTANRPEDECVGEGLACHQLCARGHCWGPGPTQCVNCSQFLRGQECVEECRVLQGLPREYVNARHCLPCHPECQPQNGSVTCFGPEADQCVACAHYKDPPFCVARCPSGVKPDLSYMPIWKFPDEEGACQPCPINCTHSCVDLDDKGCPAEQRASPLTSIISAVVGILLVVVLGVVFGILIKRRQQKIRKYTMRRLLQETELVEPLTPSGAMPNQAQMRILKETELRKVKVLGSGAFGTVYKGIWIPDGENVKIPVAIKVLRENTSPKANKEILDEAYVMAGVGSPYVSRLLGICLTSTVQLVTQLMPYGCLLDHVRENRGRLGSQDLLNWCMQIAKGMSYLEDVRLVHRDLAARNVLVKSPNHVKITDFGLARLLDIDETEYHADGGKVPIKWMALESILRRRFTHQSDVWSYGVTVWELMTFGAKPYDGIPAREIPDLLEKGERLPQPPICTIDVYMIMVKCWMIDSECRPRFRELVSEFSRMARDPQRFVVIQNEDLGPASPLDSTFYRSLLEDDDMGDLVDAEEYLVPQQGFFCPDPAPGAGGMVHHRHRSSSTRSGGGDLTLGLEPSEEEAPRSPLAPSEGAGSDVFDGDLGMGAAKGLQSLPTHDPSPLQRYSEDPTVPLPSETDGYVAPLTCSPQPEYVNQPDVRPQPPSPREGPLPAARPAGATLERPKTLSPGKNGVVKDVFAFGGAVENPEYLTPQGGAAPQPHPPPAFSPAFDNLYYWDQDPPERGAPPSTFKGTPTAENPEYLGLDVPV
# [3] = SK-BR-3 cell growth inhibitors, pilot screen, 24 h, human (AID 572;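 active = viability at or below 10% of carrier control in both of two separate runs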;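 note: compound exposure lasted between 18 and 24 h rather than exactly 24 h; 100% = carrier-treated control wells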); conditions: SK-BR-3 viability, CellTiter-Glo luminescence, at 10 µM, stronger effect = lower value
# [4] = HUVEC growth inhibition – cell-based, human, primary screen (AID 575;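 active = viability at or below 30% in both replicate assays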;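 note: 100% = median of untreated cell wells with 0.1% DMSO on each plate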); conditions: HUVEC proliferation, CellTiter-Glo luminescence, 72 h; at 10 µM; stronger effect = lower value
# How it was run: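 Assay system: primary human umbilical vein endothelial cells / Buffer or medium: endothelial basal medium with 2% FBS plus growth supplements / Compound dosing: one dose, 10 µM final, 0.1% DMSO / Timing: 72 h treatment at 37 °C / Signal: CTG luminescence / Benchmarks: 32 DMSO-only cell-control wells (high), 32 MePR drug-control wells (low) per plate / Plate: collagen-coated 384-well format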
# [5] = growth inhibitors of H69AR lung tumor, primary screen, human, duplicate replicates (AID 580;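 active = viability at or under a set limit in both replicates, limit being median viability minus 3 SD, cut at about 48% in these data, passing the limit was not always enough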;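 note: 100% = mean luminescence of untreated wells and 0% = no signal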); conditions: H69AR lung tumor cells viability, ATP luminescence, 72 h; at 10 µM; stronger effect = lower value
# [6] = reversal of MRP1-mediated doxorubicin resistance, pilot screen, H69AR cells, doxorubicin co-treatment (AID 601); conditions: CellTiter-Glo, 72 h, at 10 µM; for differential viability (reversal): stronger effect = higher value
# [7] = 384-well plate pilot, post-Golgi transport modulator project, inhibition of yeast transport mutant growth (AID 636; in the data active = inhibition above about 31%); conditions: absorbance 615 nm, about 18 h, stronger effect = higher value
# [8] = growth suppression of yeast trafficking mutant, preliminary HTS, modulators of trafficking downstream of Golgi apparatus project, 1536-format plate, OD 615 nm (AID 637; in the data active = inhibition above about 30%); conditions: yeast transport mutant growth, absorbance 615 nm, 18 h; stronger effect = higher value
# [9] = H69AR cells + 2 uM doxorubicin, measured here: viability with 2 uM doxorubicin, stronger effect = lower value
# [10] = H69AR cells, compound alone cytotoxicity
Structure (SMILES),viability [1] [%],Her2 level [2],viability [3],viability [4],viability [5],differential viability (reversal) ([6]; H69AR cells + 2 uM doxorubicin),"viability [6, 9] [%]","viability [6, 10] [%]",inhibition [7],inhibition [8]
Cn1c(SC/C=C/c2ccccc2)nnc1-c1cnccn1,80.5,102% (inactive),80.5% (inactive),114% (inactive),94.3% (inactive),10.3% (inactive),84,94.3,2.27% (inactive),-5.48% (inactive)
C=CCOC(=O)CCC(=O)Nc1cc(OC)nc(OC)n1,112,112% (inactive),112% (inactive),92.1% (inactive),90.8% (inactive),0.705% (inactive),90.1,90.8,-3.07% (inactive),8.73% (inactive)
COc1ccccc1NC(=O)N1CCCC1C(=O)NC1CCCCC1 (stereo not given),104,91.5% (inactive),104% (inactive),101% (inactive),80.1% (inactive),-4.57% (inactive),84.7,80.1,-9.32% (inactive),-2.5% (inactive)
O=c1c2c3c(sc2nc2sc(C4CC4)nn12)CCCC3,110,92.5% (inactive),110% (inactive),82.7% (inactive),79.7% (inactive),-7.56% (inactive),87.2,79.7,-0.39% (inactive),20.7% (inactive)
Cc1cc(NC(=O)CCCN2C(=O)c3cccnc3C2=O)no1,92,95.5% (inactive),92% (inactive),94.3% (inactive),107% (inactive),5.19% (inactive),102,107,-2.84% (inactive),-1.64% (inactive)
COC(=O)CCN1CCC(C(N)=O)CC1,100,113% (inactive),100% (inactive),102% (inactive),100% (inactive),15% (inactive),85.1,100,-6.8% (inactive),2.46% (inactive)
CCOC(=O)CN1C(=O)C2(OCCCO2)c2ccccc21,99,109% (inactive),99% (inactive),99.7% (inactive),101% (inactive),11.1% (inactive),89.7,101,-7.66% (inactive),-11% (inactive)
Cc1cc(C)c2nc(N)sc2c1,95.5,108% (inactive),95.5% (inactive),105% (inactive),103% (inactive),16.9% (inactive),85.8,103,-6.62% (inactive),-3.33% (inactive)
